Laboratory results: ChEMBL document CHEMBL3817732, “Rational Design of Calpain Inhibitors Based on Calpastatin Peptidomimetics” (J Med Chem, 2016)
Calls of active or inactive are those of the source. No cut-off for these calls is given here.

Experiments:
[1] = biological target: Procathepsin L (Homo sapiens) (UniProt P07711); experiment: Inhibition of human liver cathepsin L assessed as cleavage of Z-FR-AMC at 100 uM by fluorescence spectrometer
Rattus norvegicus [2] = species: Rattus norvegicus; experiment: Inhibition of rat recombinant C-terminal His-tagged calpain-2 expressed in Escherichia coli BL21(DE3) assessed as cleavage of (EDANS)-EPLFAERK-(DABCYL) at 100 uM in presence of CaCl2 by fluorescence spectrometer relative to control
Rattus norvegicus [3] = species: Rattus norvegicus; experiment: Inhibition of rat calpain-1 assessed as cleavage of (EDANS)-EPLFAERK-(DABCYL) at 100 uM in presence of CaCl2 by fluorescence spectrometer relative to control
Rattus norvegicus [4] = species: Rattus norvegicus; experiment: Binding affinity to rat recombinant C-terminal His-tagged calpain-2 C105S mutant expressed in Escherichia coli BL21(DE3) at 25 to 50 uM in presence of CaCl2 and trypsin by MALDI-TOFpeptide fingerprinting method
In short: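 The mixture is exposed to long-wave UV for 2.5 h, with a DMSO control. Photoadducts are tryptically digested and identified by MALDI-TOF mass fingerprinting.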

[5] = Mixed-type inhibition of rat recombinant C-terminal His-tagged calpain-2 expressed in Escherichia coli BL21(DE3) using (EDANS)-EPLFAERK-(DABCYL) as substrate assessed as enzyme/substrate/inhibitor complex in presence of CaCl2 by Michaelis-Menten plot analysis
Papain (Carica papaya) = biological target: T1, Papain (Carica papaya) (UniProt P00784); experiment: Inhibition of papaya papain assessed as cleavage of (EDANS)-EPLFAERK-(DABCYL) at 100 uM by fluorescence spectrometer
T1 sequence (whole entry): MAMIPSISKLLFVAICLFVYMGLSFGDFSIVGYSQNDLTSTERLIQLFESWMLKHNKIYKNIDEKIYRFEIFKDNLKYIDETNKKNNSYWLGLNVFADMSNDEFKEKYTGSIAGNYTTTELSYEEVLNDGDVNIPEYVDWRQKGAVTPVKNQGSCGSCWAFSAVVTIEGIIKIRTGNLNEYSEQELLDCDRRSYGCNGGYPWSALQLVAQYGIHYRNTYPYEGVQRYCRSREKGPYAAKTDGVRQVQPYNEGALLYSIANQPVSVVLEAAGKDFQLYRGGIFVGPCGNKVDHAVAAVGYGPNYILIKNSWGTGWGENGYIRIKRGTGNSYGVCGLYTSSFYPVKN

[6] = Mixed-type inhibition of rat recombinant C-terminal His-tagged calpain-2 expressed in Escherichia coli BL21(DE3) using (EDANS)-EPLFAERK-(DABCYL) as substrate assessed as enzyme/inhibitor complex in presence of CaCl2 by Michaelis-Menten plot analysis
Rattus norvegicus [7] = species: Rattus norvegicus; experiment: Activation of rat recombinant calpain-1 protease core expressed in Escherichia coli BL21(DE3) assessed as cleavage of (EDANS)-EPLFAERK-(DABCYL) at 100 uM in presence of CaCl2 by fluorescence spectrometer
[8] = Competitive inhibition of rat recombinant C-terminal His-tagged calpain-2 expressed in Escherichia coli BL21(DE3) using (EDANS)-EPLFAERK-(DABCYL) as substrate assessed as enzyme/inhibitor complex in presence of CaCl2 by Michaelis-Menten plot analysis
Rattus norvegicus [9] = species: Rattus norvegicus; experiment: Inhibition of rat recombinant calpain-1 protease core expressed in Escherichia coli BL21(DE3) assessed as cleavage of (EDANS)-EPLFAERK-(DABCYL) at 100 uM in presence of CaCl2 by fluorescence spectrometer
[10] = Inhibition of calpain-1 (unknown origin) using H-Glu(Edans)-Pro-Leu-Phe-Ala-Glu-Arg-Lys(Dabcyl)-OH as substrate measured every 13 secs for 1 hr by fluorescence assay
[11] = Non-competitive inhibition of rat recombinant C-terminal His-tagged calpain-2 expressed in Escherichia coli BL21(DE3) using (EDANS)-EPLFAERK-(DABCYL) as substrate assessed as enzyme/substrate/inhibitor complex in presence of CaCl2 by Michaelis-Menten plot analysis
[12] = Non-competitive inhibition of rat recombinant C-terminal His-tagged calpain-2 expressed in Escherichia coli BL21(DE3) using (EDANS)-EPLFAERK-(DABCYL) as substrate assessed as enzyme/inhibitor complex in presence of CaCl2 by Michaelis-Menten plot analysis
[13] = Competitive inhibition of porcine erythrocyte calpain-2 using Suc-Leu-Tyr-AMC as substrate; parameters: species or system Sus scrofa

Sequence of Procathepsin L (Homo sapiens) (P07711 114-333 limits assumed): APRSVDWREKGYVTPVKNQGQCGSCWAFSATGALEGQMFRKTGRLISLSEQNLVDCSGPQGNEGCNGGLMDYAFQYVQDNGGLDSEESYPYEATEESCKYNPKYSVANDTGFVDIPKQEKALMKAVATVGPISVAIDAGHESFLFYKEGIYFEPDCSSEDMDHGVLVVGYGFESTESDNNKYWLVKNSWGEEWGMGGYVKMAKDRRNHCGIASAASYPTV

Row | Compound | inhibition [1] [%] | inhibition (Rattus norvegicus [2]) | inhibition (Rattus norvegicus [3]) | inhibition (Papain (Carica papaya)) | also measured
1 | CC(C)[C@H](NC(=O)C/N=C1\N[C@@H](C)[C@@H](C(=O)NC(C)(C)C)N2CCC[C@H]12)C(=O)N[C@H](CCCN)C(=O)O | 17 | 79% |  |  | 
2 | C[C@@H]1N/C(=N\CC(=O)N[C@@H](Cc2ccccc2)C(=O)N[C@H](CCCN)C(=O)O)[C@H]2CCCN2[C@@H]1C(=O)NC(C)(C)C |  | 39% | 28% |  | 
3 | C[C@H](NC(=O)C/N=C1\N[C@@H](C)[C@@H](C(=O)NC(C)(C)C)N2CCC[C@H]12)C(=O)N[C@H](CCCN)C(=O)O |  | 66% | 54% |  | 
4 | CC(C)C[C@H](NC(=O)C/N=C1\N[C@@H](CSC2CC(=O)N(c3cccc(C(=O)c4ccccc4)c3)C2=O)[C@@H](C(=O)NC(C)(C)C)N2CCC[C@H]12)C(=O)N[C@H](CCCN)C(=O)O (stereo partly specified) |  | Active |  |  | inhibition (Rattus norvegicus [4]): Active
5 | C[C@@H]1NC(=O)[C@H](CCCN)NC(=O)CNC(=O)[C@H](CO)NC(=O)CNC(=O)[C@@H]2CCCN2[C@@H]1C(=O)NC(C)(C)C | > 85 | 78% | 38% | inactive | Ki [5]: 45.6 µM; Ki [6]: 20.3 µM; Activity (Rattus norvegicus [7]): Active
6 | CC(C)C[C@@H]1NC(=O)[C@H](C)NC(=O)CNC(=O)[C@@H]2CCCN2[C@H](C(=O)NC(C)(C)C)[C@H](C)NC(=O)[C@H](CCCCN)NC1=O | > 85 | 84% | 45% | inactive | Ki [8]: 16.6 µM; inhibition (Rattus norvegicus [9]): Active
7 | CC[C@H](C)[C@H](NC(C)=O)C(=O)N1CCC[C@H]1C(=O)N1CCC[C@H]1C(=O)N[C@@H](CCCCN)C(=O)N[C@@H](Cc1ccc(O)cc1)C(=O)N[C@H]1CSSC[C@@H](C(N)=O)NC(=O)[C@H](CC(C)C)NC(=O)[C@H](CC(C)C)NC(=O)[C@H](CCC(=O)O)NC1=O |  |  |  |  | Ki [10]: 10.2 µM
8 | CC[C@H](C)[C@H](NC(=O)C/N=C1\N[C@@H](C)[C@@H](C(=O)NC(C)(C)C)N2CCC[C@H]12)C(=O)N[C@H](CCCN)C(=O)O |  | 67% | 14% |  | 
9 | CC(C)C[C@@H]1NC(=O)[C@H](C)NC(=O)CNC(=O)[C@@H]2CCCN2[C@H](C(=O)NC(C)(C)C)[C@H](CSC2CC(=O)N(c3cccc(C(=O)c4ccccc4)c3)C2=O)NC(=O)[C@H](CCCCN)NC1=O (stereo partly specified) |  | Active |  |  | inhibition (Rattus norvegicus [4]): Active
10 | CC(C)C[C@@H](NC(=O)C/N=C1\N[C@@H](C)[C@@H](C(=O)NC(C)(C)C)N2CCC[C@H]12)C(=O)N[C@H](CCCN)C(=O)O | > 32 | 16% | Active | inactive | Ki [11]: 119 µM; inhibition (Rattus norvegicus [9]): Active; Ki [12]: 154 µM
11 | CC(C)C[C@H](/N=C1\N[C@@H](C)[C@@H](C(=O)NC(C)(C)C)N2CCC[C@H]12)C(=O)N[C@@H](CCCCN)C(=O)NCC(=O)O | > 85 | > 85% | Active | inactive | Ki [8]: 12.2 µM; Activity (Rattus norvegicus [7]): Active
12 | H-DPMSSTYIEELGKREVTIPPKYRELLA-OH |  |  |  |  | Ki [8]: 0.0168 µM; Ki [13]: 0.0087 µM
